Results on nine compounds are retold here after ChEMBL document CHEMBL1151257, “Cytotoxic furanosesterterpenes from a marine sponge Psammocinia sp” (J Nat Prod, 2004).

For orientation: inhibition means the percentage by which the read-out fell short of the control. Higher therefore signals strong suppression. The term IC50 denotes the concentration that inhibits the measured activity by half.

Values after ≈ are worked out from the molar mass of the structure shown. Where only a bound is given, the exact number is not on record here.

One test relates to HCT-15. Put plainly: Cytotoxicity against human HCT15 cells. The class given is functional. The conditions noted are these: read-out: ED50 (the source's name).
The next test deals with SK-MEL-2. In words: Cytotoxicity against human SK-MEL-2 cells. The test is classed as functional. To be noted: read-out: ED50 (the source's name).
The next test deals with SK-OV-3. Put plainly: Cytotoxicity against human SKOV3 cells. The test is classed as functional. The conditions noted are these: read-out: ED50 (the source's name).
A further test has as its system XF498. Put plainly: Cytotoxicity against human XF498 cells. The class given is functional. To be noted: read-out: ED50 (the source's name).
The test system of the next test is A549. In words: Cytotoxicity against human A549 cells. The class given is functional. The conditions noted are these: read-out: ED50 (the source's name).
Test [1] relates to Simian virus 40. Put plainly: Inhibition of SV 40 DNA replication in human HeLa cells at 250 uM. The class given is functional. The conditions noted are these: Betapolyomavirus macacae. Summed up:
(§1)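 SV40 DNA replication reaction run at 37 °C for 2 h; replication quantified as acid-insoluble radioactivity.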

Test [2] deals with Simian virus 40. Put plainly: Inhibition of SV 40 DNA replication in human HeLa cells at 500 uM. The test is classed as functional. To be noted: Betapolyomavirus macacae. Summed up:
as §1

Test [3] concerns Simian virus 40. Put plainly: Inhibition of SV40 DNA replication in human HeLa cells at 125 uM. The test is classed as functional. To be noted: Betapolyomavirus macacae. Summed up:
as §1

The nature of test [4]: Inhibition of DNA polymerase alpha. A digest of the protocol:
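DNA polymerase α reaction incubated at 37 °C for 30 min; activity read as acid-insoluble radioactivity.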

In the case of `CC1=C(O)/C(=C/[C@H](C)CC/C=C(/C)CCC/C(C)=C\CCc2ccoc2)OC1=O`, the EC50 is 16 µg/mL (≈ 40.1 µM) with HCT-15; 14.4 µg/mL (≈ 36.1 µM) in the test on SK-MEL-2; 14.1 µg/mL (≈ 35.4 µM) with SK-OV-3; 20.3 µg/mL (≈ 50.9 µM) in the test with XF498; over 30 µg/mL in the test on A549.

For the compound `CC1=C(O)/C(=C/[C@H](C)CC/C=C(/C)CC/C=C(\C)CCCc2ccoc2)OC1=O`, the EC50 in the test with HCT-15 worked out at 11 µg/mL (≈ 27.6 µM); with SK-MEL-2 it was 5.8 µg/mL (≈ 14.6 µM); in the test on SK-OV-3 it was 7.5 µg/mL (≈ 18.8 µM); in the test on XF498 it was 8.7 µg/mL (≈ 21.8 µM); with A549, 10.5 µg/mL (≈ 26.3 µM). Further, the inhibition at 250 µM with Simian virus 40 [1] worked out at 60%. Besides, in the test with Simian virus 40 [2], 500 µM produced 100% inhibition. For the same compound, in the test with Simian virus 40 [3], the inhibition at 125 µM was found to be 30%. The compound further came in with an IC50 in test [4] of 5 µM.

Regarding `CC1=C(O)/C(=C/[C@H](C)CCC/C(C)=C/CC/C(C)=C/CCc2ccoc2)OC1=O`, the EC50 with HCT-15 was determined as 23.5 µg/mL (≈ 59 µM); in the test with SK-MEL-2 it was 19 µg/mL (≈ 47.7 µM); in the test on SK-OV-3, 18.6 µg/mL (≈ 46.7 µM); with XF498, 22.1 µg/mL (≈ 55.5 µM); in the test on A549 it was 24.1 µg/mL (≈ 60.5 µM).

Consider `COc1cccc2c1C(=O)c1c(O)c3c(c(O)c1C2=O)C[C@@](O)(C(=O)CO)C[C@@H]3O[C@H]1C[C@H](N)[C@H](O)[C@H](C)O1` [DOXORUBICIN], for which the EC50 in the test on HCT-15 is 0.12 µg/mL (≈ 0.221 µM); in the test with SK-MEL-2, 0.05 µg/mL (≈ 0.092 µM); in the test with SK-OV-3 it was 0.15 µg/mL (≈ 0.276 µM); in the test with XF498, 0.15 µg/mL (≈ 0.276 µM); with A549, 0.03 µg/mL (≈ 0.0552 µM).

In the case of `CC1=C(O)[C@@H](C/C(C)=C/C=C/C(C)CCC/C(C)=C/CCc2ccoc2)OC1=O` (some centres undefined) [ISOPALINURIN], the EC50 was over 30 µg/mL in the test on HCT-15; 10.7 µg/mL (≈ 26.8 µM) in the test on SK-MEL-2; 16.5 µg/mL (≈ 41.4 µM) in the test with SK-OV-3; 10 µg/mL (≈ 25.1 µM) with XF498; over 30 µg/mL with A549.

Turning to `CC1=C(O)[C@@H](C/C(C)=C/CCC(C)/C=C/C=C(\C)CCCc2ccoc2)OC1=O` (some centres undefined) [PALINURIN], the EC50 in the test on HCT-15 came to 5.4 µg/mL (≈ 13.5 µM); in the test with SK-MEL-2, 4.4 µg/mL (≈ 11 µM); in the test on SK-OV-3 it was 10.2 µg/mL (≈ 25.6 µM); in the test with XF498, 5.1 µg/mL (≈ 12.8 µM); in the test with A549, 5.2 µg/mL (≈ 13 µM).

As for `CC1=C/C(=C/[C@H](C)CCC(=O)/C(C)=C/CC/C(C)=C/CCc2ccoc2)OC1=O` [PSAMMOCININ A1], the EC50 with HCT-15 was 20.5 µg/mL (≈ 51.7 µM); in the test with SK-MEL-2, 7.5 µg/mL (≈ 18.9 µM); with SK-OV-3 it was over 30 µg/mL; in the test on XF498 it was 28.1 µg/mL (≈ 70.9 µM); in the test on A549 it was over 30 µg/mL.

As for `CC1=C/C(=C/[C@H](C)CCC(=O)C(C)CCC/C(C)=C/CCc2ccoc2)OC1=O` (some centres undefined) [PSAMMOCININ A2], the EC50 in the test on HCT-15 was 11.7 µg/mL (≈ 29.4 µM); in the test with SK-MEL-2 it was 4.8 µg/mL (≈ 12 µM); in the test on SK-OV-3, 12.3 µg/mL (≈ 30.9 µM); in the test on XF498, 10.5 µg/mL (≈ 26.3 µM); with A549, 7.5 µg/mL (≈ 18.8 µM).

With `COC1C=C(CC/C=C(\C)CC/C=C(\C)CCCC(C)/C=C2\OC(=O)C(C)=C2O)C(OC)O1` (centres undefined) [PSAMMOCININ B], the EC50 in the test with HCT-15 is 19.2 µg/mL (≈ 41.7 µM); in the test with SK-MEL-2, 7.5 µg/mL (≈ 16.3 µM); in the test on SK-OV-3, 12.6 µg/mL (≈ 27.4 µM); in the test with XF498, 7.8 µg/mL (≈ 16.9 µM); in the test with A549, 8.2 µg/mL (≈ 17.8 µM).
